# Laboratory results: ChEMBL document CHEMBL5247578, “Effective synthesis of benzimidazoles-imidazo[1,2-a]pyrazine conjugates: A comparative study of mono-and bis-benzimidazoles for antitumor activity” (Eur J Med Chem, 2019)
# Key:
# [1] = system: SW-620; test: Antiproliferative activity against human SW620 cells assessed as cell growth at 0.00001 M incubated for 48 hrs by SRB assay relative to control; assay type: functional; conditions: read-out: Activity
# [2] = system: U-251; test: Growth inhibition against human U-251 cells assessed as total growth inhibitory concentration incubated for 48 hrs by sulforhodamine B assay; assay type: functional
# [3] = system: Calf thymus DNA; test: Binding affinity to calf thymus DNA assessed as change in enthalpy at temperature of 298 K by Van't Hoff plot analysis; assay type: nucleic-acid assay; conditions: Bos taurus
# [4] = system: Calf thymus DNA; test: Binding affinity to calf thymus DNA assessed as binding constant at temperature of 318 K by Stern-Volmer quenching plot based fluorescence spectroscopic method; assay type: nucleic-acid assay; conditions: Bos taurus
# [5] = system: MDA-MB-435; test: Growth inhibition against human MDA-MB-435 cells assessed as total growth inhibitory concentration incubated for 48 hrs by sulforhodamine B assay; assay type: functional
# [6] = system: K562; test: Antiproliferative activity against human K562 cells assessed as cell growth at 0.000001 M incubated for 48 hrs by SRB assay relative to control; assay type: functional; conditions: read-out: Activity
# [7] = system: SK-MEL-5; test: Antiproliferative activity against human SK-MEL-5 cells assessed as cell growth inhibition by measuring lethal concentration incubated for 48 hrs by sulforhodamine B assay; assay type: functional; conditions: read-out: LC50 (the source's name)
# [8] = system: K562; test: Antiproliferative activity against human K562 cells assessed as cell growth at 0.00001 M incubated for 48 hrs by SRB assay relative to control; assay type: functional; conditions: read-out: Activity
# [9] = system: K562; test: Antiproliferative activity against human K562 cells assessed as cell growth at 0.0001 M incubated for 48 hrs by SRB assay relative to control; assay type: functional; conditions: read-out: Activity
# [10] = system: SK-MEL-28; test: Growth inhibition against human SK-MEL-28 cells assessed as total growth inhibitory concentration incubated for 48 hrs by sulforhodamine B assay; assay type: functional
# [11] = system: Calf thymus DNA; test: Binding affinity to calf thymus DNA assessed as DNA intercalation by measuring Stem-Volmer quenching constant at temperature of 308 K by fluorescence spectroscopic method; assay type: nucleic-acid assay; conditions: Bos taurus
# [12] = system: Calf thymus DNA; test: Binding affinity to calf thymus DNA assessed as gibbs free energy change at temperature of 318 K by Van't Hoff plot analysis; assay type: nucleic-acid assay; conditions: Bos taurus
# [13] = system: Calf thymus DNA; test: Binding affinity to calf thymus DNA assessed as quenching constant at temperature of 318 K by fluorescence spectroscopic method; assay type: nucleic-acid assay; conditions: Bos taurus
# [14] = system: SN12C; test: Growth inhibition against human SN12C cells assessed as total growth inhibitory concentration incubated for 48 hrs by sulforhodamine B assay; assay type: functional
# [15] = system: Calf thymus DNA; test: Binding affinity to calf thymus DNA assessed as fluorescence quenching intensity at 5 uM at temperature of 318 K by fluorescence spectroscopic method relative to control; assay type: nucleic-acid assay; conditions: Bos taurus
# [16] = system: Calf thymus DNA; test: Binding affinity to calf thymus DNA assessed as fluorescence quenching intensity at 5 uM at temperature of 308 K by fluorescence spectroscopic method relative to control; assay type: nucleic-acid assay; conditions: Bos taurus
# [17] = system: U-251; test: Antiproliferative activity against human U-251 cells assessed as cell growth at 0.0001 M incubated for 48 hrs by SRB assay relative to control; assay type: functional; conditions: read-out: Activity
# [18] = system: RXF 393; test: Antiproliferative activity against human RXF 393 cells assessed as cell growth inhibition by measuring lethal concentration incubated for 48 hrs by sulforhodamine B assay; assay type: functional; conditions: read-out: LC50 (the source's name)
# [19] = system: K562; test: Antiproliferative activity against human K562 cells assessed as cell growth at 0.00000001 M incubated for 48 hrs by SRB assay relative to control; assay type: functional; conditions: dose 10 nM, read-out: Activity
# [20] = system: K562; test: Antiproliferative activity against human K562 cells assessed as cell growth inhibition by measuring lethal concentration incubated for 48 hrs by sulforhodamine B assay; assay type: functional; conditions: read-out: LC50 (the source's name)
# [21] = system: Calf thymus DNA; test: Binding affinity to calf thymus DNA assessed as gibbs free energy change at temperature of 298 K by Van't Hoff plot analysis; assay type: nucleic-acid assay; conditions: Bos taurus
# [22] = system: NCI/ADR-RES; test: Antiproliferative activity against human NCI/ADR-RES cells assessed as cell growth at 0.0001 M incubated for 48 hrs by SRB assay relative to control; assay type: functional; conditions: read-out: Activity
# [23] = system: UACC-257; test: Antiproliferative activity against human UACC-257 cells assessed as cell growth inhibition by measuring lethal concentration incubated for 48 hrs by sulforhodamine B assay; assay type: functional; conditions: read-out: LC50 (the source's name)
# How it was run: (§1)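 NCI-60 five-dose screen (10^-4 to 10^-8 M, 10-fold dilutions; DMSO stocks). Cells in RPMI 1640 with 5% FBS and 2 mM L-glutamine, preincubated 24 h, then exposed 48 h at 37 °C, 5% CO2. Fixed with cold TCA, stained with 0.4% SRB, absorbance read at 515 nm. Time-zero plates used as reference. LC50 taken from [(Ti-Tz)/Tz]×100 […].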
# [24] = system: LOX IMVI; test: Growth inhibition against human LOX IMVI cells assessed as total growth inhibitory concentration incubated for 48 hrs by sulforhodamine B assay; assay type: functional
# [25] = system: HCT-116; test: Antiproliferative activity against human HCT-116 cells assessed as cell growth inhibition by measuring lethal concentration incubated for 48 hrs by sulforhodamine B assay; assay type: functional; conditions: read-out: LC50 (the source's name)
# [26] = system: T47D; test: Growth inhibition against human T47D cells assessed as total growth inhibitory concentration incubated for 48 hrs by sulforhodamine B assay; assay type: functional
# [27] = system: SF-295; test: Antiproliferative activity against human SF-295 cells assessed as cell growth inhibition by measuring lethal concentration incubated for 48 hrs by sulforhodamine B assay; assay type: functional; conditions: read-out: LC50 (the source's name)
# [28] = system: Calf thymus DNA; test: Binding affinity to calf thymus DNA assessed as quenching constant at temperature of 308 K by fluorescence spectroscopic method; assay type: nucleic-acid assay; conditions: Bos taurus
# [29] = system: SNB-75; test: Antiproliferative activity against human SNB-75 cells assessed as cell growth inhibition by measuring lethal concentration incubated for 48 hrs by sulforhodamine B assay; assay type: functional; conditions: read-out: LC50 (the source's name); how it was run: as §1
# [30] = system: SK-OV-3; test: Growth inhibition against human SK-OV-3 cells assessed as total growth inhibitory concentration incubated for 48 hrs by sulforhodamine B assay; assay type: functional
# [31] = system: SW-620; test: Growth inhibition against human SW620 cells assessed as total growth inhibitory concentration incubated for 48 hrs by sulforhodamine B assay; assay type: functional
# [32] = system: LOX IMVI; test: Antiproliferative activity against human LOX IMVI cells assessed as cell growth inhibition by measuring lethal concentration incubated for 48 hrs by sulforhodamine B assay; assay type: functional; conditions: read-out: LC50 (the source's name)
# [33] = system: MOLT-4; test: Antiproliferative activity against human MOLT-4 cells assessed as cell growth at 0.00001 M incubated for 48 hrs by SRB assay relative to control; assay type: functional; conditions: read-out: Activity
# [34] = system: NCI-H226; test: Antiproliferative activity against human NCI-H226 cells assessed as cell growth at 0.00001 M incubated for 48 hrs by SRB assay relative to control; assay type: functional; conditions: read-out: Activity
# [35] = system: HOP-62; test: Growth inhibition against human HOP-62 cells assessed as total growth inhibitory concentration incubated for 48 hrs by sulforhodamine B assay; assay type: functional
# [36] = system: SN12C; test: Antiproliferative activity against human SN12C cells assessed as cell growth at 0.0001 M incubated for 48 hrs by SRB assay relative to control; assay type: functional; conditions: read-out: Activity
# [37] = system: 786-0; test: Growth inhibition against human 786-0 cells assessed as total growth inhibitory concentration incubated for 48 hrs by sulforhodamine B assay; assay type: functional
# [38] = system: NCI-H522; test: Antiproliferative activity against human NCI-H522 cells assessed as cell growth at 0.0001 M incubated for 48 hrs by SRB assay relative to control; assay type: functional; conditions: read-out: Activity
# [39] = system: NCI/ADR-RES; test: Growth inhibition against human NCI/ADR-RES cells assessed as total growth inhibitory concentration incubated for 48 hrs by sulforhodamine B assay; assay type: functional
# [40] = system: SF-295; test: Growth inhibition against human SF-295 cells assessed as total growth inhibitory concentration incubated for 48 hrs by sulforhodamine B assay; assay type: functional
smiles,measurement,setting,value
COc1ccc(-c2cn3ccnc3c(-c3ccc4ncn(C5CCCCC5)c4c3)n2)cc1,growth at 10 µM,[1],29%
same,TGI,[2],> 100 µM
same,deltaH,[3],-69.3 kcal/mol
same,Kb,[4],0.02 10^4/M
same,TGI,[5],> 100 µM
same,growth at 1 µM,[6],25%
same,CC50,[7],> 100 µM
same,growth at 10 µM,[8],8%
same,growth at 100 µM,[9],11%
same,TGI,[10],> 100 µM
same,KSV,[11],1.68 10^4/M
same,deltaG,[12],-3.79 kcal/mol
same,Kq,[13],0.73 10^12/M/s
same,TGI,[14],> 100 µM
same,Activity,[15],60%
same,Activity,[16],65%
same,growth at 100 µM,[17],6%
same,CC50,[18],> 100 µM
same,growth at 0.01 µM,[19],105%
same,CC50,[20],> 100 µM
same,deltaG,[21],-7.91 kcal/mol
same,growth at 100 µM,[22],3%
same,CC50,[23],> 100 µM
same,TGI,[24],> 100 µM
same,CC50,[25],> 100 µM
same,TGI,[26],4.5 µM
same,CC50,[27],> 100 µM
same,Kq,[28],1.68 10^12/M/s
same,CC50,[29],> 100 µM
same,TGI,[30],7.64 µM
same,TGI,[31],> 100 µM
same,CC50,[32],> 100 µM
same,growth at 10 µM,[33],13%
same,growth at 10 µM,[34],25%
same,TGI,[35],> 100 µM
same,growth at 100 µM,[36],31%
c1ccc(Cn2cnc3ccc(-c4nc(-c5ccc6c(c5)ncn6C5CCCCC5)cn5ccnc45)cc32)cc1,TGI,[37],> 100 µM
same,growth at 100 µM,[38],-42%
same,TGI,[39],5.43 µM
same,TGI,[40],2.98 µM
